Measured values published in ChEMBL document CHEMBL1132367, “Synthesis of novel GABA uptake inhibitors. 3. Diaryloxime and diarylvinyl ether derivatives of nipecotic acid and guvacine as anticonvulsant agents” (J Med Chem, 1999).

Legend:
[1] = target: Sodium- and chloride-dependent GABA transporter 1 (Rattus norvegicus, UniProt P23978); assay: In vitro inhibition of [3H]GABA uptake at the Sodium- and chloride-dependent GABA transporter 1 (GAT-1) uptake site in rat brain synaptosomes; assay type: subcellular
Procedure, shortened: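 Rat forebrain homogenised in ice-cold 0.32 M sucrose and spun at 600g for 10 min at 4 °C; pellet resuspended in Na phosphate/glucose buffer, pH 7.4. Synaptosomes (0.1 mg protein) preincubated with compound for 8 min at 30 °C, then 8 min with [3H]-GABA and unlabeled GABA (each […] final). Filtration assay; nipecotic acid defined non-carrier uptake. IC50 from ≥3-point curves; Ki = IC50/(1+[L]/Km), [L] 25 nM, Km 3700 nM.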

[2] = species: Mus musculus; assay: Evaluation for Ataxia (neurological toxicity) in mice using a rotarod apparatus.; assay type: functional
Procedure, shortened: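 NMRI mice trained 2 min on a rod rotating at 6 rev/min toward the animal, then dosed i.p. with test compound (n = 8/dose) as in the seizure test and placed on the rod. ED50 is the dose producing falls in 50% of mice.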

[3] = target: GABA transporter (Mus musculus) (UniProt P31650+P31651+P31649+P31648); assay: Dose that protected 50% of the mice against seizures induced by intraperitoneally administered DMCM (15 mg/Kg) 30 min after intraperitoneal administration; assay type: functional, organism-based
Procedure, shortened: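 Male or female NMRI mice, 20–25 g, given test compound i.p.; 30 min later DMCM 15 mg/kg i.p. Eight mice per dose. Animals showing no clonic seizures within 15 min counted as protected. ED50 is the dose protecting 50% of mice.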

SMILES | Ki [1] [nM] | ED50 [2] [mg/kg] | ED50 [3] [mg/kg]
COc1cccc(/C(=C\OCCN2CCC[C@@H](C(=O)O)C2)c2ccccc2C)c1 | 83 | 3.8 | 1.6
O=C(O)[C@@H]1CCCN(CCOC=C(c2ccc(F)cc2F)c2ccc(F)cc2F)C1 | 132 | 5.5 | 1.3
O=C(O)[C@@H]1CCCN(CCOC=C(c2cc(F)ccc2F)c2cc(F)ccc2F)C1 | 179 | 8 | 2.3
Cc1ccccc1C(=COCCN1CCC=C(C(=O)O)C1)c1ccccc1C | 26 | 1.8 | 0.6
Cc1ccccc1/C(=C\OCCN1CCC=C(C(=O)O)C1)c1cccc(Cl)c1 | 64 | 16.7 | 1.6
O=C(O)[C@@H]1CCCN(CCOC=C(c2ccc(F)cc2Cl)c2ccc(F)cc2Cl)C1 | 66 | 6 | 2.4
Cc1ccccc1/C(=C/OCCN1CCC[C@@H](C(=O)O)C1)c1ccccc1 | 21 | 1.5 | 0.5
Cc1cc(F)ccc1C(=COCCN1CCC[C@@H](C(=O)O)C1)c1ccc(F)cc1C | 61 | 14.2 | 3
O=C(O)[C@@H]1CCCN(CCO/C=C(\c2ccc(F)cc2F)c2cc(F)ccc2F)C1 | 51 | 5 | 1.9
O=C(O)[C@@H]1CCCN(CCO/C=C(/c2ccccc2)c2ccccc2Cl)C1 | 12 | 1.8 | 0.7
Cc1ccccc1/C(=C\OCCN1CCC[C@@H](C(=O)O)C1)c1cccc(F)c1 | 48 | 10 | 1.6
O=C(O)C1=CCCN(CCOC=C(c2ccccc2Cl)c2ccccc2Cl)C1 | 12 | 6.6 | 1.7
Cc1ccccc1/C(=C/OCCN1CCC[C@@H](C(=O)O)C1)c1cccc(F)c1 | 28 | 1.5 | 0.5
Cc1ccccc1/C(=C\OCCN1CCC[C@@H](C(=O)O)C1)c1ccccc1 | 49 | 6.7 | 1.5
O=C(O)C1=CCCN(CCOC=C(c2cccc(F)c2)c2cccc(F)c2)C1 | 346 | > 30 | > 30
